SMILES strings stand for the structures.

The nature of data set [1]: Apparent half life in human liver microsomes at 3 uM. The class given is ADME, microsome. The conditions noted are these: read-out: t1/2(app). Background: Liver microsomes are a subcellular fraction often used to study metabolism.
The nature of data set [2]: Intrinsic clearance in human liver microsomes at 3 uM. The class given is ADME, microsome. The conditions noted are these: read-out: CLH.
In the next data set the test system is CCRF-CEM. Briefly: Growth inhibition of human CCRF-CEM cells at 10 uM after 48 hrs by sulforhodamine B assay relative to control. The class given is functional. Particulars: read-out: GI. In a few lines: (§1)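 NCI-60 single-dose screen at 10 μM for 48 h. Percent growth inhibition was measured by sulforhodamine B staining of cellular protein.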
Background: In SRB staining, fixed cells bind dye roughly in proportion to their protein.

For data set [3], the system named is HCC 2998. Briefly: Growth inhibition of human HCC2998 cells at 10 uM after 48 hrs by sulforhodamine B assay relative to control. Particulars: HCC 2998, 48 h, read-out: GI. Format: functional. Put shortly:
as §1

The next data set deals with SW-620. Briefly: Growth inhibition of human SW620 cells at 10 uM after 48 hrs by sulforhodamine B assay relative to control. The conditions noted are these: SW-620, 48 h, read-out: GI. The class given is functional. Put shortly: (§2)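 NCI-60 human cancer cell line screen, single dose of 10 μM for 48 h. Cellular protein content read by sulforhodamine B staining; growth inhibition expressed relative to untreated control.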

Another data set relates to UO-31. Briefly: Growth inhibition of human UO31 cells at 10 uM after 48 hrs by sulforhodamine B assay relative to control. Format: functional. Particulars: UO-31, 48 h, read-out: GI. In a few lines: as §2
In another data set the test system is NCI-H226. Briefly: Growth inhibition of human NCI-H226 cells after 48 hrs by sulforhodamine B assay. The class given is functional. The conditions noted are these: NCI-H226, 48 h. In a few lines:
(§3)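 NCI-60 panel follow-up: five concentrations from 10 nM to 100 μM, 48 h exposure. Growth read by sulforhodamine B protein staining. GI50 derived from the concentration-response, with the concentration for total growth inhibition (TGI) also recorded when below 100 μM.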

Data set [4] has as its system HCC 2998. Briefly: Growth inhibition of human HCC2998 cells after 48 hrs by sulforhodamine B assay. The conditions noted are these: HCC 2998, 48 h. The class given is functional. Put shortly:
(§4)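 NCI-60 panel screen. Cells were exposed for 48 h at five concentrations between 10 nM and 100 μM. Cellular protein was read by sulforhodamine B staining, and GI50 and total growth inhibition (TGI) concentrations were derived.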

A further data set has as its system Malme-3M. Briefly: Growth inhibition of human MALME-3M cells after 48 hrs by sulforhodamine B assay. Format: functional. Put shortly: as §4
The subject of the next data set is UACC-257. Briefly: Growth inhibition of human UACC257 cells after 48 hrs by sulforhodamine B assay. The class given is functional. The conditions noted are these: UACC-257, 48 h. Put shortly:
(§5)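 NCI-60 panel cells treated at five concentrations from 10 nM to 100 μM for 48 h. Read-out by sulforhodamine B protein stain. GI50 and total growth inhibition (TGI, if below 100 μM) taken from the concentration-response data.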

Data set [5] relates to RXF 393. Briefly: Growth inhibition of human RXF393 cells after 48 hrs by sulforhodamine B assay. Format: functional. The conditions noted are these: RXF 393, 48 h. Put shortly:
as §3

Data set [6] addresses ATPase family AAA domain-containing protein 2B (Homo sapiens) (UniProt Q9ULI0). Briefly: Inhibition of human partial length ATAD2B (Q955 to R1082 residues) expressed in bacterial expression system assessed as residual activity at 1 uM by BROMOscan assay relative to control.
In data set [7] the target is Bromodomain-containing protein 2 (Homo sapiens) (UniProt P25440). Briefly: Inhibition of human partial length BRD2 bromodomain 1 (K71 to N194 residues) expressed in bacterial expression system assessed as residual activity at 1 uM by BROMOscan assay relative to control.
The target in data set [8] is Bromodomain-containing protein 3 (Homo sapiens) (UniProt Q15059). Briefly: Inhibition of human partial length BRD3 bromodomain 1 (P24 to E144 residues) expressed in bacterial expression system assessed as residual activity at 1 uM by BROMOscan assay relative to control.
For data set [9], the target named is T1, Bromodomain-containing protein 4 (Homo sapiens, UniProt O60885). Briefly: Inhibition of human partial length BRD4 bromodomain 1 (N44 to E168 residues) expressed in bacterial expression system assessed as residual activity at 1 uM by BROMOscan assay relative to control.
In data set [10] the target is T1, Bromodomain-containing protein 4. Briefly: Inhibition of human partial length BRD4 bromodomain 2 (K333 to E460 residues) expressed in bacterial expression system assessed as residual activity at 1 uM by BROMOscan assay relative to control.
Data set [11] has as its target Bromodomain-containing protein 9 (Homo sapiens) (UniProt Q9H8M2). Briefly: Inhibition of human partial length BRD9 (R130 to V259 residues) expressed in bacterial expression system assessed as residual activity at 1 uM by BROMOscan assay relative to control.
Data set [12] addresses Bromodomain testis-specific protein (Homo sapiens) (UniProt Q58F21). Briefly: Inhibition of human partial length BRDT bromodomain 1 (N21 to E137 residues) expressed in bacterial expression system assessed as residual activity at 1 uM by BROMOscan assay relative to control.
The target in another data set is Peregrin (Homo sapiens) (UniProt P55201). Briefly: Inhibition of human partial length BRPF1 (E627 to G740 residues) expressed in bacterial expression system assessed as residual activity at 1 uM by BROMOscan assay relative to control.
For data set [13], the target named is CREB-binding protein (Homo sapiens) (UniProt Q92793). Briefly: Inhibition of human partial length CREBBP (R1081 to G1197 residues) expressed in bacterial expression system assessed as residual activity at 1 uM by BROMOscan assay relative to control.
Data set [14] deals with Histone acetyltransferase KAT2B (Homo sapiens) (UniProt Q92831). Briefly: Inhibition of human partial length PCAF (G715 to D831 residues) expressed in bacterial expression system assessed as residual activity at 1 uM by BROMOscan assay relative to control.
For data set [15], the target named is SWI/SNF-related matrix-associated actin-dependent regulator of chromatin subfamily A member 4 (Homo sapiens) (UniProt P51532). Briefly: Inhibition of human partial length SMARCA4 (A1448 to S1575 residues) expressed in bacterial expression system assessed as residual activity at 1 uM by BROMOscan assay relative to control.
For data set [16], the target named is Bromodomain and WD repeat-containing protein 1 (Homo sapiens) (UniProt Q9NSI6). Briefly: Inhibition of human partial length WDR9 bromodomain 2 (A1310 to E1430 residues) expressed in bacterial expression system assessed as residual activity at 1 uM by BROMOscan assay relative to control.
The next data set relates to U-251. Briefly: Growth inhibition of human U251 cells at 10 uM after 48 hrs by sulforhodamine B assay relative to control. The class given is functional. Particulars: U-251, 48 h, read-out: GI. Put shortly: as §2
The subject of data set [17] is RXF 393. Briefly: Growth inhibition of human RXF393 cells at 10 uM after 48 hrs by sulforhodamine B assay relative to control. The class given is functional. The conditions noted are these: RXF 393, 48 h, read-out: GI. Put shortly: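 NCI-60 human cancer cell line screen, single-dose pass: cells exposed to 10 μM for 48 h. Cellular protein content read out by sulforhodamine B staining, and growth inhibition expressed relative to untreated control.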

Another data set has as its system NCI-H23. Briefly: Growth inhibition of human NCI-H23 cells after 48 hrs by sulforhodamine B assay. Format: functional. Particulars: NCI-H23, 48 h. In a few lines: as §3
A further data set concerns UACC-62. Briefly: Growth inhibition of human UACC62 cells after 48 hrs by sulforhodamine B assay. The class given is functional. Particulars: UACC-62, 48 h. In a few lines:
as §5

Another data set concerns PC-3. Briefly: Growth inhibition of human PC3 cells after 48 hrs by sulforhodamine B assay. The class given is functional. The conditions noted are these: PC-3, 48 h. Put shortly:
as §3

Chain of Bromodomain and WD repeat-containing protein 1 (Homo sapiens) (Q9NSI6 whole entry, the tested form may be a part): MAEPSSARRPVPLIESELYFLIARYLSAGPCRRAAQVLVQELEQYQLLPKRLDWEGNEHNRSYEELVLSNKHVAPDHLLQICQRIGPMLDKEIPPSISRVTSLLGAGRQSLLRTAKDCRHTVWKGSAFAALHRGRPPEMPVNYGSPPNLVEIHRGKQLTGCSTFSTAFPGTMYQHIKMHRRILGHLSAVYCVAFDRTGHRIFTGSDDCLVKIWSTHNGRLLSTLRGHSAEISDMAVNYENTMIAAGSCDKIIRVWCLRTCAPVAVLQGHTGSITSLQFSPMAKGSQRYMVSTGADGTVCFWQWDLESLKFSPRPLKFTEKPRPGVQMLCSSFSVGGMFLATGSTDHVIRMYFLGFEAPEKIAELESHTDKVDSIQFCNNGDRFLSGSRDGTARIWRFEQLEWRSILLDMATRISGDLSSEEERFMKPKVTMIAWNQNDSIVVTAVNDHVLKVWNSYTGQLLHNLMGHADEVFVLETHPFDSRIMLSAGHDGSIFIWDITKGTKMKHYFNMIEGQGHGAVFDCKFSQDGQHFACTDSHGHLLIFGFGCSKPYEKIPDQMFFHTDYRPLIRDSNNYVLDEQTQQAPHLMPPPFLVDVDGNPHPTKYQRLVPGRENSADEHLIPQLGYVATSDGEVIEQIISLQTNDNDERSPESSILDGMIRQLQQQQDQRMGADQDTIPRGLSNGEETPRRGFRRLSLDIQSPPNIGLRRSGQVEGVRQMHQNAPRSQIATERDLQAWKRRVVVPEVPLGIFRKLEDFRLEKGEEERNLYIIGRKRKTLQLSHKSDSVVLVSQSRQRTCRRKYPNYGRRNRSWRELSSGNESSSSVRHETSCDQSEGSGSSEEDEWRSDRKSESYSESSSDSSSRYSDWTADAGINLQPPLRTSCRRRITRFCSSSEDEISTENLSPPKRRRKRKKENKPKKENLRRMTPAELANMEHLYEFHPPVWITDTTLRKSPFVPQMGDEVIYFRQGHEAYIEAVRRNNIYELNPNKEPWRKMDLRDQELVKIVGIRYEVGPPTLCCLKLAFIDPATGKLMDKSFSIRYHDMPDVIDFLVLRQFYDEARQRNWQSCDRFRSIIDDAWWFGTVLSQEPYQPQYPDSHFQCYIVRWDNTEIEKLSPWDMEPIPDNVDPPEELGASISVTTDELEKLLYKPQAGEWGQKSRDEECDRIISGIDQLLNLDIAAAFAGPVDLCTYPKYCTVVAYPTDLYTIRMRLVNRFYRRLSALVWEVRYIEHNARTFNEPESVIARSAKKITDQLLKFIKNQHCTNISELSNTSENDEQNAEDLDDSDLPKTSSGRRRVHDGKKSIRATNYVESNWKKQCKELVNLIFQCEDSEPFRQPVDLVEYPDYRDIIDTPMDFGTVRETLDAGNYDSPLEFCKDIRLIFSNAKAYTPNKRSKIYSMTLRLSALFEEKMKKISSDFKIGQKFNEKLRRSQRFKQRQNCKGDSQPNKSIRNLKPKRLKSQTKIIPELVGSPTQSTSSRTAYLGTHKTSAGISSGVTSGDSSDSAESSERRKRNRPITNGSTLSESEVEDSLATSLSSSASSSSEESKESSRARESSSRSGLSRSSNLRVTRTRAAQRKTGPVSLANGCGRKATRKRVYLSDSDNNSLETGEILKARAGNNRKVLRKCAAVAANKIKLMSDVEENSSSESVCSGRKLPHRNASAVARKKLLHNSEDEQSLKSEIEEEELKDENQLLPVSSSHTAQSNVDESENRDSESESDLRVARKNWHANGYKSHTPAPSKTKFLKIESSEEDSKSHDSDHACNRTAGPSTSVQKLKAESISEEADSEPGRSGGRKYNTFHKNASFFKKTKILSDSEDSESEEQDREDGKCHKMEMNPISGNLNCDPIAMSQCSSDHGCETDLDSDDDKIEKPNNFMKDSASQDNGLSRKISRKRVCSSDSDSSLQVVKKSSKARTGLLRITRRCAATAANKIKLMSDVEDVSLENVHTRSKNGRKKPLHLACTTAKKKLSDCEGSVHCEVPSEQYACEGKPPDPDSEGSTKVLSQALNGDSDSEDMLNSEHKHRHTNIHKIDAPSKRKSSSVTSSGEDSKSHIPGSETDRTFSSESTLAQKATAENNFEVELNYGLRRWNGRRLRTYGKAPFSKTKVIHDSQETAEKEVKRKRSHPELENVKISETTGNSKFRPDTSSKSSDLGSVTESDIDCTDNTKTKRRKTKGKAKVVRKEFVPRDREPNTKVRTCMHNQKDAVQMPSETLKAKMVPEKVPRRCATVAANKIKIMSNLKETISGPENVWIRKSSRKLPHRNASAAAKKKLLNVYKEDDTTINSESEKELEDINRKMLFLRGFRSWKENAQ
Chain of Histone acetyltransferase KAT2B (Homo sapiens) (Q92831 whole entry, looked up, the tested form may be a part): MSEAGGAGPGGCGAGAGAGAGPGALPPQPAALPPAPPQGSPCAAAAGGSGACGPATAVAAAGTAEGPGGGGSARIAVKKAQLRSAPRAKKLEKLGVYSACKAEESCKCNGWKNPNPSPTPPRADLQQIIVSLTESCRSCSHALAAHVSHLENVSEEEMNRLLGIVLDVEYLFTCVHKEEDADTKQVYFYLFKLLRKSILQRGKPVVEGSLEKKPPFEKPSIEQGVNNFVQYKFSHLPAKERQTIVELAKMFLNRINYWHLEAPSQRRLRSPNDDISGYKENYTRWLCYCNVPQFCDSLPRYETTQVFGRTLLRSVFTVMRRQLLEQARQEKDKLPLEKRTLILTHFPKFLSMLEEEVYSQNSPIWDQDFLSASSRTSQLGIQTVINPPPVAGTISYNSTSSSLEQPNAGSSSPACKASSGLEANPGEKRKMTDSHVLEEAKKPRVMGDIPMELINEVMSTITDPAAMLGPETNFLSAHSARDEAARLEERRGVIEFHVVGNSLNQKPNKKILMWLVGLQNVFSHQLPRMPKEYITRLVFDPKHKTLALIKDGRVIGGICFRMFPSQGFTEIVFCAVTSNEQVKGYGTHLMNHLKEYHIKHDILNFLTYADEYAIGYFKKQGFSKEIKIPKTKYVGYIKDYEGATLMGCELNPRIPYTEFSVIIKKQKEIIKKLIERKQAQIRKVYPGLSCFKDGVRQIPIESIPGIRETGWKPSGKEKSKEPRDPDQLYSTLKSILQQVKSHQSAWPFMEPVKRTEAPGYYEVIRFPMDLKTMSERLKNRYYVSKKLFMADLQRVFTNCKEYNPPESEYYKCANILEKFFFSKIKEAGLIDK
Chain of Bromodomain-containing protein 3 (Homo sapiens) (Q15059 2-726 limits assumed): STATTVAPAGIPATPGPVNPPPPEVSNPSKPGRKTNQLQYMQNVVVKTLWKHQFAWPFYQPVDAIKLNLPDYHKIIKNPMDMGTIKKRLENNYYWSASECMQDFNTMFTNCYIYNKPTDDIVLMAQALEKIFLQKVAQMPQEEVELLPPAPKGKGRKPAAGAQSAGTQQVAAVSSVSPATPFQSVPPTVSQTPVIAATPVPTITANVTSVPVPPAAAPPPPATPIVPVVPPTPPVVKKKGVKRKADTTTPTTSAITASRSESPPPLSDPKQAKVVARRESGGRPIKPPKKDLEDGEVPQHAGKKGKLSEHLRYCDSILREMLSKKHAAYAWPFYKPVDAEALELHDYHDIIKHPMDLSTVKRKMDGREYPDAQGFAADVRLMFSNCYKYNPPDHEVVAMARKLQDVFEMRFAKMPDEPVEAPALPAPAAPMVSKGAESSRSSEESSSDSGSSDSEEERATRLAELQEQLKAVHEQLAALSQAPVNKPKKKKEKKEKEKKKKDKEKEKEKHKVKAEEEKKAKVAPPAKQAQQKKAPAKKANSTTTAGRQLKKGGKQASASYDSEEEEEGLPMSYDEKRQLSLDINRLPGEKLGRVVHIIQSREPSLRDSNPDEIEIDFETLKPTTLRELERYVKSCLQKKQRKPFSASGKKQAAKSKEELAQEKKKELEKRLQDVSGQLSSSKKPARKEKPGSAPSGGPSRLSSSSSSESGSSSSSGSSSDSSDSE
Chain of Bromodomain-containing protein 2 (Homo sapiens) (P25440 whole entry, looked up, the tested form may be a part): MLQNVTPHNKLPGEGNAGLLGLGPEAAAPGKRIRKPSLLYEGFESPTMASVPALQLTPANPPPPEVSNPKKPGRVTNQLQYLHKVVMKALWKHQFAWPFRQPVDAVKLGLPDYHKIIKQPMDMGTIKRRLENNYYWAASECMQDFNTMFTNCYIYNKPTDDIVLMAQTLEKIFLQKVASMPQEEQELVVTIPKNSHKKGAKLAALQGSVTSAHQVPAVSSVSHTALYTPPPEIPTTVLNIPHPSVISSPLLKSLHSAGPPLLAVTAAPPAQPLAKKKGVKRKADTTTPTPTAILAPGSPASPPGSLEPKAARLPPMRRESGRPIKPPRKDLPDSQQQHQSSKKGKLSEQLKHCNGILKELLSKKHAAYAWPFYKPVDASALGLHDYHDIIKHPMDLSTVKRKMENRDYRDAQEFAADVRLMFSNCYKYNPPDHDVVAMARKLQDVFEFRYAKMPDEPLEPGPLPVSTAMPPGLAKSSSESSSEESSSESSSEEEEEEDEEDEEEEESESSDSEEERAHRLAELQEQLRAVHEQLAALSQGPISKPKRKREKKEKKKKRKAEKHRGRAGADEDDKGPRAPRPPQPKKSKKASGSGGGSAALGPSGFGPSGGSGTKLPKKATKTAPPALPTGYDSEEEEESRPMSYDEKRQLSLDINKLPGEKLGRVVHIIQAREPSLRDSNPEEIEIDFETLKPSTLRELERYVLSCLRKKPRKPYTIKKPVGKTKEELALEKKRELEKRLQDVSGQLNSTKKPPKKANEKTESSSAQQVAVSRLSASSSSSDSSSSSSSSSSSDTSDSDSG

A word on the GI50: it is the concentration at which growth is held to half of that of the control. A low value points to more potent growth inhibition. Take `Cc1noc(C)c1-c1cc(O)cc(C(O)c2ccccc2)c1` (stereo not given): the half-life at 3 µM in data set [1] is 39.8 min. Besides, in data set [2], the microsomal CLint at 3 µM turned out to be 34.8 µL/min/mg. The inhibition of growth at 10 µM in the data set on CCRF-CEM came to 53.3%; in the data set on HCC 2998 [3] it was 37.8%; with SW-620 it was 27.9%; in the data set on UO-31, 83.1%. Further, the GI50 worked out at 21.3 µM in the data set with NCI-H226; 8.55 µM with HCC 2998 [4]; 28.9 µM in the data set on Malme-3M; 4.66 µM in the data set with UACC-257; 17.2 µM in the data set on RXF 393 [5]. The Activity in [6] worked out at 66%; in data set [7], 1.4%; in data set [8], 0.5%; in data set [9], 3.7%; in data set [10] it was 0.2%; in data set [11], 100%. In addition, the Activity in data set [12] was 8.8%; on Peregrin (Homo sapiens), 100%; in data set [13] it was 43%; in [14] it was 93%; in [15], 100%; in data set [16], 100%.

Turning to `COc1ccccc1S(=O)(=O)Nc1ccc2c(c1)CN(C)C(=O)N2`, the inhibition of growth at 10 µM worked out at 51.1% in the data set on CCRF-CEM; 35.6% in the data set with HCC 2998 [3]; 40.6% with SW-620; 50% in the data set on U-251; 26.7% in the data set with RXF 393 [17]; 89.8% in the data set on UO-31. Also, the GI50 was found to be 14.1 µM in the data set on NCI-H226; 8.5 µM in the data set with NCI-H23; 3.6 µM in the data set on UACC-257; 700 nM in the data set on UACC-62; 7.9 µM with RXF 393 [5]; 28.2 µM in the data set on PC-3.

The values above are taken from ChEMBL document CHEMBL4118192, “BET bromodomain ligands: Probing the WPF shelf to improve BRD4 bromodomain affinity and metabolic stability” (Bioorg Med Chem, 2018).
